Results on eight compounds are retold here after ChEMBL document CHEMBL1133045, “Enhancing the aqueous solubility of d4T-based phosphoramidate prodrugs” (Bioorg Med Chem Lett, 2000).

The test system of data set [1] is CCRF-CEM. In words: Compound was evaluated for the cytotoxicity against CEM cell proliferation by 50%. Format: functional. Particulars: Homo sapiens.
The nature of data set [2]: Partition coefficient (logP). Format: physicochemical. Particulars: octanol/water. The method in brief:
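LogP measured as the 1-octanol/water partition coefficient.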

Data set [3] deals with CCRF-CEM. In words: Concentration required to protect CEM cells against cytopathicity of HIV-2 by 50%. Format: functional, cell-based. Particulars: Homo sapiens.
Data set [4] relates to CCRF-CEM. Put plainly: Concentration required to protect CEM cells against cytopathicity of HIV-1 by 50%. Particulars: Homo sapiens. The format is functional, cell-based.
Data set [5] concerns CCRF-CEM. Put plainly: Concentration required to protect CEM/TK- cells against cytopathicity of HIV-2 by 50%. Format: functional, cell-based. Particulars: Homo sapiens. In general terms: Protection from cytopathic effect is a common read-out in antiviral testing.

For orientation: CC50 means the concentration at which the toxic effect on the cells reaches its halfway point. Read a low CC50 as greater toxicity to the cells. Broadly, the logP is a log measure of how a compound divides between an organic and an aqueous phase. Turning to `COC(=O)C(C)NP(=O)(OC[C@@H]1C=C[C@H](n2cc(C)c(=O)[nH]c2=O)O1)Oc1ccccc1` (stereo partly specified), the midpoint of cytotoxicity in the data set with CCRF-CEM [1], the CC50, lay at 33 µM. The log partition coefficient (logP) in data set [2] is 1.04.

One may read the EC50 as the concentration that produces a half-maximal response. As for `COC(=O)C(N)Cc1ccc(OP(=O)(NC(C)C(=O)OC)OCC2C=CC(n3cc(C)c(=O)[nH]c3=O)O2)cc1` (stereo unspecified), the EC50 in the data set with CCRF-CEM [3] worked out at 10000 nM; in the data set with CCRF-CEM [4], 4000 nM; with CCRF-CEM [5] it was 5000 nM. Besides, the log partition coefficient (logP) in data set [2] turned out to be 0.09.

On to `COC(=O)C(C)NP(=O)(OCC1C=CC(n2cc(C)c(=O)[nH]c2=O)O1)Oc1ccc(CC(NC(=O)OC(C)(C)C)C(=O)OC)cc1` (stereo unspecified), for which the concentration for a half-maximal effect (EC50) with CCRF-CEM [3] amounted to 700 nM; with CCRF-CEM [4] it was 650 nM; in the data set on CCRF-CEM [5], 800 nM. Further, in the data set on CCRF-CEM [1], the CC50 amounted to 217 µM. Moreover, the logP in data set [2] was determined as 1.07.

As to `COCCOc1ccc(OP(=O)(NC(C)C(=O)OC)OCC2C=CC(n3cc(C)c(=O)[nH]c3=O)O2)cc1` (stereo unspecified), the figures for the concentration for a half-maximal effect (EC50) in the data set on CCRF-CEM [3], in the data set with CCRF-CEM [4] and with CCRF-CEM [5] were 600 nM, 90 nM and 340 nM, respectively. This compound came in with a CC50 in the data set with CCRF-CEM [1] of 35 µM. The lipophilicity (logP) in data set [2] came out at 0.86.

For the compound `COCCOCCOc1ccc(OP(=O)(NC(C)C(=O)OC)OCC2C=CC(n3cc(C)c(=O)[nH]c3=O)O2)cc1` (stereo unspecified), the concentration for a half-maximal effect (EC50) in the data set with CCRF-CEM [3] was determined as 1000 nM; in the data set with CCRF-CEM [4] it was 550 nM; in the data set on CCRF-CEM [5], 1200 nM. The CC50 with CCRF-CEM [1] came out at 47 µM. Moreover, the logP in data set [2] was 0.86.

In the case of `CCOCCOc1ccc(OP(=O)(NC(C)C(=O)OC)OCC2C=CC(n3cc(C)c(=O)[nH]c3=O)O2)cc1` (stereo unspecified), the half-maximal effective concentration (EC50) in the data set on CCRF-CEM [3] came out at 250 nM; with CCRF-CEM [4], 200 nM; in the data set on CCRF-CEM [5], 400 nM. In the data set on CCRF-CEM [1], this compound gave a half-maximal cytotoxic concentration (CC50) of 64 µM. Besides, in data set [2], the logP is 1.1.

Take `COC(=O)C(C)NP(=O)(OC[C@@H]1C=C[C@H](n2cc(C)c(=O)[nH]c2=O)O1)Oc1ccc(OC)cc1` (stereo partly specified): the EC50 with CCRF-CEM [3] came to 53 nM; in the data set with CCRF-CEM [4], 57 nM; with CCRF-CEM [5], 47 nM. Also, the half-maximal cytotoxic concentration (CC50) in the data set with CCRF-CEM [1] is above 100 µM. The same compound yielded a logP in data set [2] of 1.09.

For `COCCOCCOCCOc1ccc(OP(=O)(NC(C)C(=O)OC)OCC2C=CC(n3cc(C)c(=O)[nH]c3=O)O2)cc1` (stereo unspecified), the values for the concentration for a half-maximal effect (EC50) in the data set with CCRF-CEM [3], with CCRF-CEM [4] and in the data set with CCRF-CEM [5] were 1300 nM, 750 nM and 1350 nM, respectively. This compound came in with a CC50 in the data set on CCRF-CEM [1] of 114 µM. The same compound displayed a logP in data set [2] of 0.86.
